The source made the active and inactive calls. No cut-off for these calls is given here.
What was measured:
[1] = biological target: T1, Leucyl-cystinyl aminopeptidase (Homo sapiens, UniProt Q9UIQ6); assay: Inhibition of human recombinant IRAP expressed in HeLa cells assessed as L-Leucine-7-amido-4-methyl coumarin hydrolysis to 7-amido-4-methyl coumarin at 50 to 100 uM after 5 to 10 mins by fluorescence assay relative to control; assay type: cell-based
[2] = biological target: T2, Endoplasmic reticulum aminopeptidase 2 (Homo sapiens, UniProt Q6P179); assay: Inhibition of recombinant ERAP2 (unknown origin) expressed in baculovirus-infected Hi5 insect cells assessed as L-Arginyl-7-amido-4-methyl coumarin hydrolysis to 7-amido-4-methyl coumarin at 50 to 100 uM after 5 to 10 mins by fluorescence assay relative to control
T2 sequence (Q6P179 whole entry): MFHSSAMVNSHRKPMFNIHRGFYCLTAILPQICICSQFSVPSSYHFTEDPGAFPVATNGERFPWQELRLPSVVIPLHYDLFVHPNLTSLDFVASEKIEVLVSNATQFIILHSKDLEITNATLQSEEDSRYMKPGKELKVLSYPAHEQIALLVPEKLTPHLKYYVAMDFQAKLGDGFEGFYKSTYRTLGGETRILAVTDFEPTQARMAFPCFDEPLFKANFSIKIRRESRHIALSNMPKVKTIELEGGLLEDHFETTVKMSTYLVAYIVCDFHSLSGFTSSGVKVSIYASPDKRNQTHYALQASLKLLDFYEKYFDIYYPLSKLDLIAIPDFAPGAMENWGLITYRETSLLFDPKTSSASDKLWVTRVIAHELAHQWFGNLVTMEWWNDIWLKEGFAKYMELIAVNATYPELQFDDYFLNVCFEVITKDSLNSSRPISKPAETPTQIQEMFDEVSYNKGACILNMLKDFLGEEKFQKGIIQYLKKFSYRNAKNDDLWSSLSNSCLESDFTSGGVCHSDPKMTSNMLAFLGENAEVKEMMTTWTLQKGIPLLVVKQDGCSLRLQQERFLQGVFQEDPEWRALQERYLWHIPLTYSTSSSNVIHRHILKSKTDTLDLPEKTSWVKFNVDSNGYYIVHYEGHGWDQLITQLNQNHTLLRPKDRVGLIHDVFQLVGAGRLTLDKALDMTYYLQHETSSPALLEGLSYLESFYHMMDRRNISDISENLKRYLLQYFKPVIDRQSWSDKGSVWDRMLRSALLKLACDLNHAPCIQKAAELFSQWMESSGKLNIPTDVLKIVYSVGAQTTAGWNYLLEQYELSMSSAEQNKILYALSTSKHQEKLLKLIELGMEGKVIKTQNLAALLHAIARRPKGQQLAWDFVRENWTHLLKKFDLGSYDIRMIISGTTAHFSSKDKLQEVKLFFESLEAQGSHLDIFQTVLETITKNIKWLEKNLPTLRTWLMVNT
How it was run: (§1)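 ERAP2 was made as a recombinant protein in baculovirus-infected Hi5 insect cells and purified by affinity chromatography. Activity was monitored fluorogenically as the rate of R-AMC hydrolysis. Inhibitor was titrated, and inhibition was also examined at 50 μM and across 50–100 μM.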

[3] = biological target: Endoplasmic reticulum aminopeptidase 1 (Homo sapiens) (UniProt Q9NZ08); assay: Inhibition of recombinant ERAP1 (unknown origin) expressed in baculovirus-infected Hi5 insect cells assessed as L-Leucine-7-amido-4-methyl coumarin hydrolysis to 7-amido-4-methyl coumarin at 50 uM after 5 to 10 mins by fluorescence assay
Sequence of Endoplasmic reticulum aminopeptidase 1 (Homo sapiens) (Q9NZ08 whole entry): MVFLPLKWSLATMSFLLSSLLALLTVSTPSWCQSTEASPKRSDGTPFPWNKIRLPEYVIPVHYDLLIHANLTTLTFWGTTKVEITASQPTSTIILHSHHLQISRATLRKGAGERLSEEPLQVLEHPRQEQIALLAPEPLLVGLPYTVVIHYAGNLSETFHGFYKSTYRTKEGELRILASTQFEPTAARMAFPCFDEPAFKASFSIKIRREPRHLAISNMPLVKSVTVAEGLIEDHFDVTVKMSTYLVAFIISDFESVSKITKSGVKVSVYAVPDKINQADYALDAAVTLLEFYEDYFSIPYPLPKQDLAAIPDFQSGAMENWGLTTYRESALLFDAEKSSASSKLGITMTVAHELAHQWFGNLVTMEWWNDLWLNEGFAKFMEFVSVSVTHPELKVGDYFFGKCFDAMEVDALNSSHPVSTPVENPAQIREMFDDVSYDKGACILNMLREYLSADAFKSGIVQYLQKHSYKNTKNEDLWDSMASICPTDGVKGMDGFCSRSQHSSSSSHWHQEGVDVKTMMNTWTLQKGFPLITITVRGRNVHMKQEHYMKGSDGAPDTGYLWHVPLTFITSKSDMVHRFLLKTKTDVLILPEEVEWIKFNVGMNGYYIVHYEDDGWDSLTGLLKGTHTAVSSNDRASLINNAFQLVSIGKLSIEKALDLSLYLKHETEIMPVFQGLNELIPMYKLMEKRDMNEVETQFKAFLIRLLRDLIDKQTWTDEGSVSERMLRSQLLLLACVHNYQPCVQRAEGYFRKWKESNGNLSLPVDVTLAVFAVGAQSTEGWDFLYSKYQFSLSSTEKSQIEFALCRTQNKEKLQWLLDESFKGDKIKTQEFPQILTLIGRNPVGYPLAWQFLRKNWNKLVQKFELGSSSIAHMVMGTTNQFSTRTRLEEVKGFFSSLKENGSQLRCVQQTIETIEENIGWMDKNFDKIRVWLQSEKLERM
How it was run: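 ERAP1 was made as a recombinant protein in Hi5 insect cells infected with recombinant baculovirus and affinity-purified to homogeneity. Activity was followed as the kinetics of hydrolysis of the fluorogenic substrate L-AMC. Inhibitor was titrated at increasing amounts, and single-point inhibition was checked at 50 μM.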

[4] = biological target: T2, Endoplasmic reticulum aminopeptidase 2; assay: Inhibition of recombinant ERAP2 (unknown origin) expressed in baculovirus-infected Hi5 insect cells assessed as L-Arginyl-7-amido-4-methyl coumarin hydrolysis to 7-amido-4-methyl coumarin after 5 to 10 mins by fluorescence assay
[5] = biological target: T1, Leucyl-cystinyl aminopeptidase; assay: Inhibition of human recombinant IRAP expressed in HeLa cells assessed as L-Leucine-7-amido-4-methyl coumarin hydrolysis to 7-amido-4-methyl coumarin after 5 to 10 mins by fluorescence assay; assay type: cell-based
[6] = biological target: T2, Endoplasmic reticulum aminopeptidase 2; assay: Inhibition of recombinant ERAP2 (unknown origin) expressed in baculovirus-infected Hi5 insect cells assessed as L-Arginyl-7-amido-4-methyl coumarin hydrolysis to 7-amido-4-methyl coumarin at 50 uM after 5 to 10 mins by fluorescence assay; how it was run: as §1

T1 sequence (Q9UIQ6 whole entry): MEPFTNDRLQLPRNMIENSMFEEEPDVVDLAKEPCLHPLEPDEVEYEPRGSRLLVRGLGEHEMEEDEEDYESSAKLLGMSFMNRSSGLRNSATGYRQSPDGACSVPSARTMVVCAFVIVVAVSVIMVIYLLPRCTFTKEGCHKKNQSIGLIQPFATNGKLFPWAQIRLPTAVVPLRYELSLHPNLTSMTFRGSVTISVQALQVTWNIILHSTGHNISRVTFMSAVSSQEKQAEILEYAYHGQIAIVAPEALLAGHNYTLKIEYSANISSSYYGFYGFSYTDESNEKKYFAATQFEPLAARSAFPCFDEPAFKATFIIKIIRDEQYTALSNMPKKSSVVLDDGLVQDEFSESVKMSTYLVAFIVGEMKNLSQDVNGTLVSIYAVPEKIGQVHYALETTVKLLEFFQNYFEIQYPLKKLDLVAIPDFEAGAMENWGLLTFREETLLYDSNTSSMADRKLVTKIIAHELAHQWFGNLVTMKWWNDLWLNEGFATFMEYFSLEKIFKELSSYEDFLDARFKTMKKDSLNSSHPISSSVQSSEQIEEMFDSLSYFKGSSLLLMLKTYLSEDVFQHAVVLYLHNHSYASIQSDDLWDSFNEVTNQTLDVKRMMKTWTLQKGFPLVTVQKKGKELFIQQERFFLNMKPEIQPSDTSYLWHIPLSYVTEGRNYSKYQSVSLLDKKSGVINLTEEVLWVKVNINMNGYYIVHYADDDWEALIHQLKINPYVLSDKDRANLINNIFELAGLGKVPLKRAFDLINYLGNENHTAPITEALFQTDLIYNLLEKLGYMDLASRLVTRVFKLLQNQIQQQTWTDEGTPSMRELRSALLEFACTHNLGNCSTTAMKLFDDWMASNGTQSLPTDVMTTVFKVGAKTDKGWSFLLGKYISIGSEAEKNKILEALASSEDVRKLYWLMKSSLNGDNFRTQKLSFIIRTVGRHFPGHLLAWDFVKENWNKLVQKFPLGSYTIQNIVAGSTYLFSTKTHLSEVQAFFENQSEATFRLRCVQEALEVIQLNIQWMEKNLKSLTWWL

Row | SMILES | inhibition [1] | inhibition [2] | inhibition [3] | IC50 [4] | IC50 [5] | inhibition [6]
1 | Nc1ccc(C(=O)O)cc1NC(=O)[C@@H](N)CCc1ccccc1 | < 20% | < 20% | inactive | > 100 µM | > 100 µM | –
2 | COC(=O)c1ccc(N)c(NC(=O)[C@@H](N)CCc2ccccc2)c1 | – | < 20% | inactive | > 100 µM | – | –
3 | COC(=O)[C@H](CCCNC(=N)N)NC(=O)c1ccc(N)c(NC(=O)[C@@H](N)CCc2ccccc2)c1 | – | – | inactive | – | – | inactive
4 | Nc1ccc(C(=O)N[C@@H](Cc2c[nH]c3ccccc23)C(=O)OCc2ccccc2)cc1NC(=O)[C@@H](N)CCc1ccccc1 | – | – | inactive | – | – | –
5 | COC(=O)[C@H](Cc1ccc(O)cc1)NC(=O)c1ccc(N)c(NC(=O)[C@@H](N)CCc2ccccc2)c1 | – | < 20% | – | > 100 µM | – | –

Further lines, results first:

Row | inhibition [1] | inhibition [2] | inhibition [3] | IC50 [4] | IC50 [5] | inhibition [6] | SMILES
6 | < 20% | – | inactive | – | > 100 µM | inactive | CC(C)[C@H](NC(=O)c1ccc(N)c(NC(=O)[C@@H](N)CCc2ccccc2)c1)C(=O)O
7 | – | – | inactive | – | – | inactive | COC(=O)[C@@H](NC(=O)c1ccc(N)c(NC(=O)[C@@H](N)CCc2ccccc2)c1)[C@@H](C)O
8 | – | – | inactive | – | – | inactive | COC(=O)[C@H](C)NC(=O)c1ccc(N)c(NC(=O)[C@@H](N)CCc2ccccc2)c1

From ChEMBL document CHEMBL2417496, “Novel selective inhibitors of aminopeptidases that generate antigenic peptides” (Bioorg Med Chem Lett, 2013)
